The text below walks through data of publication PMC7246176 (Nature chemical biology, 2020).

Like-named read-outs stand apart in the source and are kept apart here.

One experiment concerns PATU-8902 cells. Kind of experiment: Cell viability, 2D-adherent monolayer culture, PATU-8902. Type of experiment: cell-based, human. The conditions noted are these: read-out: PATU-8902 cells 2D monolayer culture IC50. The essentials:
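PATU-8902 or PATU-8988T cells were plated at 100 cells/well and left overnight to adhere (2D plates) or to form spheroids (ultra-low-attachment 3D spheroid plates). Compound was pin-transferred, then 120 h incubation. Viability by CellTiter-Glo luminescence after 15 min at room temperature, normalized to DMSO-treated wells for each cell line.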

Experiment [1] addresses T1, DCLK1 (Homo sapiens, UniProt O15075).
T1 sequence (O15075 1-740): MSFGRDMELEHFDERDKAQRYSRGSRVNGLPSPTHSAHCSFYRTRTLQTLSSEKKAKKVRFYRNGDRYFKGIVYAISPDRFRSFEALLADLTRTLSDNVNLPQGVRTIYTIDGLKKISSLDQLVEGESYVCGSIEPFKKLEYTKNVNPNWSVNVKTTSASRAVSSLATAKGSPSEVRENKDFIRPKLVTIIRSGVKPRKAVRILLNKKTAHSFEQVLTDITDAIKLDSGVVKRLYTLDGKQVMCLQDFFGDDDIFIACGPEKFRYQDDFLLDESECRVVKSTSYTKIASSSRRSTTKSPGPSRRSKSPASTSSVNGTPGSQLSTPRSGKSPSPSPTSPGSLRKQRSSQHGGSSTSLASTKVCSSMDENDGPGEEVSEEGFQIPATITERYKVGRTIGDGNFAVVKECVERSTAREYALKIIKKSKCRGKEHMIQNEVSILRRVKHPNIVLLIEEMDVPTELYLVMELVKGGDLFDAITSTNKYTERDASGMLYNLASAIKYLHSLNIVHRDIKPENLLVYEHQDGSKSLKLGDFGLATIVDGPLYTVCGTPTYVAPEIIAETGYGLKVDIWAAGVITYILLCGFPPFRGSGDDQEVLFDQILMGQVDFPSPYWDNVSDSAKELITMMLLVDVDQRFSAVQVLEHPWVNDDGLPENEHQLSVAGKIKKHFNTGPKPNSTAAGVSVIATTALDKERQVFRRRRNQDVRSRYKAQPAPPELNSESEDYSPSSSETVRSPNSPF
Kind of experiment: 33P-ATP DCLK1 kinase assay. Type of experiment: biochemical. The settings on record: ATP 50 μM (Km).

The test system of the next experiment is PANFR0029_T2. Kind of experiment: Patient-derived pancreatic organoid viability, PANFR0029_T2. The settings on record: read-out: PANFR0029_T2 3D organoid culture IC50. It counts as cell-based, human. The essentials:
(§1)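 Patient-derived PDAC organoids were dissociated to single cells and plated at 1000 viable cells/well in complete organoid medium with 10% Matrigel, in ultra-low-attachment 384-well plates. After 24 h, compound was added by digital dispenser, then 7 days incubation. Read-out was CellTiter-Glo 3D luminescence after 1 h shaking at room temperature, normalized to DMSO wells for each culture.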

For another experiment, the target named is LRRK2 (Homo sapiens, UniProt Q5S007). Kind of experiment: LRRK2 ADAPTA kinase assay. The settings on record: Table 1. Type of experiment: biochemical.
Chain of LRRK2 (Q5S007 whole entry): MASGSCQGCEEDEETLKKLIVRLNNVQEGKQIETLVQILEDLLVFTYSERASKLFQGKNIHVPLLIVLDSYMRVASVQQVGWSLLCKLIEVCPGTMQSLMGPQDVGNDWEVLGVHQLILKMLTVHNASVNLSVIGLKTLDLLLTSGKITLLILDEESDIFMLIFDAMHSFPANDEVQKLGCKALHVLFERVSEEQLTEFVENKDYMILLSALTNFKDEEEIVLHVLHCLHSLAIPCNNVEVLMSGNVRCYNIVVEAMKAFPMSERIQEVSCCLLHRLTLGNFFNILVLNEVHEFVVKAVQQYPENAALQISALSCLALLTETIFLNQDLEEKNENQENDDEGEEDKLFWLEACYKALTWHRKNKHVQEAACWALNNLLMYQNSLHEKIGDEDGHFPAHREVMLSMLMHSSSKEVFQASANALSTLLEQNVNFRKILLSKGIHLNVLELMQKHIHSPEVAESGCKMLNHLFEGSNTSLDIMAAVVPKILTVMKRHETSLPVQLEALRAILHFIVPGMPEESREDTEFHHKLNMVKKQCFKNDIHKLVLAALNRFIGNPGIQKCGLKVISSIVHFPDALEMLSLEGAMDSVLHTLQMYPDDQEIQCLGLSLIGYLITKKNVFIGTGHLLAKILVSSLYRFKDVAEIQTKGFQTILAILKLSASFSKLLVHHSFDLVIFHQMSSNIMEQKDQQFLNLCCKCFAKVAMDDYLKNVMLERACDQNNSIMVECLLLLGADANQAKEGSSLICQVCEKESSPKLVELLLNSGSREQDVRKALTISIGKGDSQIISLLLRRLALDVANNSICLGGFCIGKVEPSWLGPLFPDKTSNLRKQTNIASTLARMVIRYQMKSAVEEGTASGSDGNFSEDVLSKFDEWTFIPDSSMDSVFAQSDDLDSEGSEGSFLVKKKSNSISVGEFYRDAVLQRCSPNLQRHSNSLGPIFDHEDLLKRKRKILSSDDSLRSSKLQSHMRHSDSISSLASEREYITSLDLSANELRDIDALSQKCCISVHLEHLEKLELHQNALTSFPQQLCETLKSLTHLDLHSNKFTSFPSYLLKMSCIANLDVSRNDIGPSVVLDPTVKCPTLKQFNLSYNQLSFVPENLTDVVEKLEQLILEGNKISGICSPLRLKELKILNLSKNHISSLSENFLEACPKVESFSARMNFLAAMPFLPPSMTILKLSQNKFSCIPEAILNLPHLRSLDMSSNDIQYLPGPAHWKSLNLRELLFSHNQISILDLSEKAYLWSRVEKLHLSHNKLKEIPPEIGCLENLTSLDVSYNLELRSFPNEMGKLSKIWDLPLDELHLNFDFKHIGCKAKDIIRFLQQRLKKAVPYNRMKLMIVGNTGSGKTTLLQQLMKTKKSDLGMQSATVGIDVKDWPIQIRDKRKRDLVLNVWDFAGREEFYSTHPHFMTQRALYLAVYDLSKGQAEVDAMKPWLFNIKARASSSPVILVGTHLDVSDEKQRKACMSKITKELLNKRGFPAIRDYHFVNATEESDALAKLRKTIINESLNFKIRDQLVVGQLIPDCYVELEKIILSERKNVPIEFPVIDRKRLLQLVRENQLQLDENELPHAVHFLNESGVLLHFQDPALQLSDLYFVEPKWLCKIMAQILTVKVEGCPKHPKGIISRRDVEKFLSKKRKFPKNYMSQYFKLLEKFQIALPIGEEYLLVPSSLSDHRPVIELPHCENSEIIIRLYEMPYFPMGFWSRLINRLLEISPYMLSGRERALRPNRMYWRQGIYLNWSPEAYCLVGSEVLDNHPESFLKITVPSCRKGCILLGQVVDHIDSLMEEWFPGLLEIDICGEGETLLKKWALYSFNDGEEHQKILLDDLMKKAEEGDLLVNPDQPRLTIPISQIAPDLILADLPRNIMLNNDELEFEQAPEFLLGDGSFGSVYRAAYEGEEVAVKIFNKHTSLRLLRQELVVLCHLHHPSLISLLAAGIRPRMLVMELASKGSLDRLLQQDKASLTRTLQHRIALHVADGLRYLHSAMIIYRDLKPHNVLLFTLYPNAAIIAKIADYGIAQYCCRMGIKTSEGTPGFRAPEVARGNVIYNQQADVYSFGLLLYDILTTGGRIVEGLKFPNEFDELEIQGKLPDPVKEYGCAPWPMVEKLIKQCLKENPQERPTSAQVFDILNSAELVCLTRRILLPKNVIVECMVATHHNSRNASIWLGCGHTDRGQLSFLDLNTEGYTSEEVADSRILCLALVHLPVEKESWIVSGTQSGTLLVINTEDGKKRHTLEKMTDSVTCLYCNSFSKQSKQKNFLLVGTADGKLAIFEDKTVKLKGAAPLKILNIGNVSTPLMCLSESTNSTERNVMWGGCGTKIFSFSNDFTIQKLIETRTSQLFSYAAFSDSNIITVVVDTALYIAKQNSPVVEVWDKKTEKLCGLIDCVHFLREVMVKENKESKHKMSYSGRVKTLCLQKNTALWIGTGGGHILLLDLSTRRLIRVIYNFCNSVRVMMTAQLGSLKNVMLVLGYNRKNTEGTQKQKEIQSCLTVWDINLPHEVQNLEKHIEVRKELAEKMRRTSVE
The target of the next experiment is BRD4 (Homo sapiens, UniProt O60885). Kind of experiment: BRD4 AlphaScreen assay. Type of experiment: binding.
Experiment [2] concerns the target T1, DCLK1. Kind of experiment: DCLK1 KINOMEscan binding assay.
The test system of another experiment is PATU-8988T cells. Kind of experiment: Cell viability, 2D-adherent monolayer culture, PATU-8988T. It counts as cell-based, human. The conditions noted are these: 120 h, read-out: PATU-8988T cells 2D monolayer culture IC50. A digest of the protocol: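 PATU-8988T and PATU-8902 cells were plated at 100 cells/well in 50 μL media, either adherent (2D) or in ultra-low attachment spheroid plates (3D), overnight. Test compound was pin-transferred and cells were incubated 120 h. Viability was read by CellTiter-Glo luminescence after 15 min at room temperature. Data were normalized to DMSO-treated wells per cell line and fitted.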

The test system of another experiment is PANFR0172_T4. Kind of experiment: Patient-derived pancreatic organoid viability, PANFR0172_T4. Type of experiment: cell-based, human. The conditions noted are these: read-out: PANFR0172_T4 3D organoid culture IC50. The essentials:
as §1

The test system of a further experiment is PANFR0172_T3. Kind of experiment: Patient-derived pancreatic organoid viability, PANFR0172_T3. It counts as cell-based, human. The conditions noted are these: read-out: PANFR0172_T3 3D organoid culture IC50. A digest of the protocol: as §1
In a further experiment the test system is PANFR0172_T2. Kind of experiment: Patient-derived pancreatic organoid viability, PANFR0172_T2. Type of experiment: cell-based, human. The conditions noted are these: read-out: PANFR0172_T2 3D organoid culture IC50. The essentials:
as §1

The target in a further experiment is T2, DCLK2 (Homo sapiens, UniProt Q8N568).
T2 sequence (Q8N568 1-766): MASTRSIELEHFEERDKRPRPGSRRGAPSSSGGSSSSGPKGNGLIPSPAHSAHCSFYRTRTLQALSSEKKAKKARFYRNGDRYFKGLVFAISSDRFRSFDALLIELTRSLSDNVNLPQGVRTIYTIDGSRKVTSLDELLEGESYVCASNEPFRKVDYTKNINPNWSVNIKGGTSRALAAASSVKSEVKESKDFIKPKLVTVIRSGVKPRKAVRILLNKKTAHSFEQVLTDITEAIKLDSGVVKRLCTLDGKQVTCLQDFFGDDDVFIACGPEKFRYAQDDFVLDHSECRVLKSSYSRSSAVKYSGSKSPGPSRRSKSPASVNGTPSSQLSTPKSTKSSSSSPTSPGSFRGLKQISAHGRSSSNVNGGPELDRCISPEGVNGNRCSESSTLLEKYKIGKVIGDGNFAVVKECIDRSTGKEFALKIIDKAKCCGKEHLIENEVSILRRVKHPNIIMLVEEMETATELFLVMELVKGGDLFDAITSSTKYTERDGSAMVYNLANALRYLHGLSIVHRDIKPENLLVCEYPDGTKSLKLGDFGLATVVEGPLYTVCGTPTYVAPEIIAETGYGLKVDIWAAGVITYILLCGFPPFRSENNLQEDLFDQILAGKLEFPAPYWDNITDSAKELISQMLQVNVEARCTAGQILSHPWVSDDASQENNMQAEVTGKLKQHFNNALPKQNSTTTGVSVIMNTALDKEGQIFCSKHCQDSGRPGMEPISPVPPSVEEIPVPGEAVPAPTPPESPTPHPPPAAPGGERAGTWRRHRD
Kind of experiment: 33P-ATP DCLK2 kinase assay. Type of experiment: biochemical. The essentials:
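Radiometric 33P-ATP assay run by a contract lab. […] Test compound in 12-point dose response, top concentration 10 μM. Values are the mean of n = 3 biologically independent samples.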

Where [3] appears, read: viability, 7 d, P.R. = partial response.

As for `COc1cc(N2CCN(C)CC2)ccc1Nc1ncc2c(n1)N(C)c1ccccc1C(=O)N2CC(F)(F)F` [DCLK1-IN-1], the IC50 with PATU-8902 cells (Homo sapiens, PaTu 8902, 120 h) was more than 20 µM; against DCLK1 [1] (DCLK1 kinase assay IC50, 33P-ATP), 0.0572 µM; in the experiment on PANFR0029_T2 (Homo sapiens, 168 h) it was more than 20 µM; against LRRK2 (LRRK2 kinase assay IC50, ADAPTA), 6.97 µM; against BRD4, more than 10 µM; at DCLK1 [2], 0.0095 µM. Also, the IC50 is more than 20 µM with PATU-8988T cells (Homo sapiens, PaTu 8988t); more than 20 µM with PANFR0172_T4 (Homo sapiens, 168 h); 2.12 µM with PANFR0172_T3 (Homo sapiens, 168 h); 0.877 µM in the experiment with PANFR0172_T2 (Homo sapiens, 168 h); 0.103 µM against DCLK2.

Turning to `CCOc1cc(N2CCC(O)CC2)ccc1Nc1ncc2c(n1)N(C)c1ccccc1C(=O)N2C` [XMD8-92], the IC50 in the experiment with PATU-8902 cells (cell viability, 120 h) is more than 20 µM; at DCLK1 [1] (read-out: DCLK1 kinase assay IC50, 33P-ATP), 0.104 µM; in the experiment on PANFR0029_T2 (viability, 7 d, DCLK1-negative organoids), 7.03 µM; at LRRK2 (read-out: LRRK2 kinase assay IC50, ADAPTA) it was 0.036 µM; on BRD4 (read-out: BRD4 binding assay IC50, AlphaScreen, Table 1), 1.57 µM; on DCLK1 [2] (read-out: DCLK1 binding assay IC50, KINOMEscan), 1.4 µM. In addition, the IC50 with PATU-8988T cells (cell viability, P.R. = partial response) was 2.02 µM; in the experiment with PANFR0172_T4 (setting [3]), more than 20 µM; with PANFR0172_T3 (setting [3]), more than 20 µM; in the experiment on PANFR0172_T2 (setting [3]), more than 20 µM; at DCLK2 (read-out: DCLK2 kinase assay IC50, 33P-ATP, ATP 100 μM (Km)), 0.385 µM.
